Converted amounts (≈) assume the structure as drawn.
Assays:
[1] = test system: Staphylococcus aureus; test: Antibacterial activity against Staphylococcus aureus at 10 to 100 ug/mL after 18 hrs by halo zone test; format: functional
Outline: (§1)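 Disk diffusion (halo zone). Strains subcultured in BHI, 18 h at 37 °C. Cells suspended in saline by McFarland to about 10^5 CFU/mL, mixed with antibiotic agar at 40 °C and plated. 6.0 mm paper disks loaded with DMSO-stock dilutions of 10, 20, 25, 50 and 100 per mL. Inhibition zone diameter (mm) read after 18 h at 36 °C. Amoxicillin (30) disk positive control, DMSO disk negative control.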

[2] = test system: Streptococcus pyogenes; test: Antibacterial activity against Streptococcus pyogenes at 10 to 100 ug/mL after 18 hrs by halo zone test; format: functional; outline: as §1
[3] = test system: Salmonella typhimurium; test: Antibacterial activity against Salmonella Typhimurium at 10 to 100 ug/mL after 18 hrs by halo zone test; format: functional, Salmonella enterica subsp. enterica serovar Typhimurium; outline: as §1
[4] = test system: Escherichia coli; test: Antibacterial activity against Escherichia coli at 10 to 100 ug/mL after 18 hrs by halo zone test; format: functional; outline: as §1
[5] = test system: Staphylococcus aureus; test: Antibacterial activity against Staphylococcus aureus after 18 hrs by macro dilution test; format: functional
Outline: (§2)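 Macro-dilution broth test. Each tube received a 24 h old inoculum, standard inoculum about 10^5 CFU/mL. Incubated 18 h at 37 °C. MIC taken visually as the lowest concentration preventing visible growth. Amoxicillin positive control, DMSO negative control.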

[6] = test system: Streptococcus pyogenes; test: Antibacterial activity against Streptococcus pyogenes after 18 hrs by macro dilution test; format: functional; outline: as §2
[7] = test system: Salmonella typhimurium; test: Antibacterial activity against Salmonella Typhimurium after 18 hrs by macro dilution test; format: functional, Salmonella enterica subsp. enterica serovar Typhimurium; conditions: Salmonella enterica; outline: as §2
[8] = test system: Escherichia coli; test: Antibacterial activity against Escherichia coli after 18 hrs by macro dilution test; format: functional; outline: as §2

| MIC [5] [µg/mL] | MIC [6] [µg/mL] | MIC [7] [µg/mL] | MIC [8] [µg/mL] | SMILES | inhibition zone (IZ) [1] [mm] | inhibition zone (IZ) [2] [mm] | inhibition zone (IZ) [3] [mm] | inhibition zone (IZ) [4] [mm] |
| --- | --- | --- | --- | --- | --- | --- | --- | --- |
| 32 (≈ 55.7 µM) | 64 (≈ 111 µM) | 128 (≈ 223 µM) | 64 (≈ 111 µM) | CC(C)CCC[C@@H](C)[C@H]1CC[C@H]2[C@@H]3/C(=N/NC(=S)NC4CCCCC4)C=C4C[C@@H](Cl)CC[C@]4(C)[C@H]3CC[C@]12C | 13.4 | 12.2 | 14.4 | 11.8 |
| 64 (≈ 107 µM) | 64 (≈ 107 µM) | 64 (≈ 107 µM) | 32 (≈ 53.5 µM) | CC(=O)O[C@H]1CC[C@@]2(C)C(=C/C(=N\NC(=S)NC3CCCCC3)[C@H]3[C@@H]4CC[C@H]([C@H](C)CCCC(C)C)[C@@]4(C)CC[C@@H]32)C1 | 14.6 | 16.8 | 14.5 | 13.2 |
| 32 (≈ 54.8 µM) | 64 (≈ 110 µM) | 64 (≈ 110 µM) | 32 (≈ 54.8 µM) | CC(=O)O[C@H]1CC[C@@]2(C)C(=C/C(=N\NC(=S)NC3CCCC3)[C@H]3[C@@H]4CC[C@H]([C@H](C)CCCC(C)C)[C@@]4(C)CC[C@@H]32)C1 | 12.5 | 11.8 | 14.6 | 12.4 |
| 64 (≈ 106 µM) | 128 (≈ 212 µM) | 128 (≈ 212 µM) | 64 (≈ 106 µM) | CC(C)CCC[C@@H](C)[C@H]1CC[C@H]2[C@@H]3/C(=N/NC(=S)NC4CCCCCCC4)C=C4C[C@@H](Cl)CC[C@]4(C)[C@H]3CC[C@]12C | 15.6 | 14 | 14.6 | 12.4 |
| 256 (≈ 451 µM) | 128 (≈ 225 µM) | 128 (≈ 225 µM) | 256 (≈ 451 µM) | CC(C)CCC[C@@H](C)[C@H]1CC[C@H]2[C@@H]3/C(=N/NC(=S)NC4CCCCCCC4)C=C4CCCC[C@]4(C)[C@H]3CC[C@]12C | 9.9 | 11.3 | 10.2 | 10 |
| 64 (≈ 114 µM) | 64 (≈ 114 µM) | 128 (≈ 228 µM) | 64 (≈ 114 µM) | CC(C)CCC[C@@H](C)[C@H]1CC[C@H]2[C@@H]3/C(=N/NC(=S)NC4CCCC4)C=C4C[C@@H](Cl)CC[C@]4(C)[C@H]3CC[C@]12C | 16.2 | 13.4 | 12.5 | 15.6 |
| 256 (≈ 487 µM) | 128 (≈ 243 µM) | 128 (≈ 243 µM) | 256 (≈ 487 µM) | CC(C)CCC[C@@H](C)[C@H]1CC[C@H]2[C@@H]3/C(=N/NC(=S)NC4CCCC4)C=C4CCCC[C@]4(C)[C@H]3CC[C@]12C | 10.4 | 9.5 | 9.2 | 9.4 |
| 128 (≈ 204 µM) | 64 (≈ 102 µM) | 128 (≈ 204 µM) | 128 (≈ 204 µM) | CC(=O)O[C@H]1CC[C@@]2(C)C(=C/C(=N\NC(=S)NC3CCCCCCC3)[C@H]3[C@@H]4CC[C@H]([C@H](C)CCCC(C)C)[C@@]4(C)CC[C@@H]32)C1 | 12.6 | 11.4 | 13.6 | 13.8 |
| 128 (≈ 237 µM) | 256 (≈ 474 µM) | 256 (≈ 474 µM) | 128 (≈ 237 µM) | CC(C)CCC[C@@H](C)[C@H]1CC[C@H]2[C@@H]3/C(=N/NC(=S)NC4CCCCC4)C=C4CCCC[C@]4(C)[C@H]3CC[C@]12C | 10.2 | 9.2 | 10.4 | 7.8 |

| SMILES | MIC [5] [µg/mL] | MIC [6] [µg/mL] | MIC [7] [µg/mL] | MIC [8] [µg/mL] | inhibition zone (IZ) [1] [mm] | inhibition zone (IZ) [2] [mm] | inhibition zone (IZ) [3] [mm] | inhibition zone (IZ) [4] [mm] |
| --- | --- | --- | --- | --- | --- | --- | --- | --- |
| CC1(C)S[C@@H]2[C@H](NC(=O)[C@H](N)c3ccc(O)cc3)C(=O)N2[C@H]1C(=O)O [AMOXICILLIN] | 32 (≈ 87.6 µM) | 32 (≈ 87.6 µM) | 32 (≈ 87.6 µM) | 32 (≈ 87.6 µM) | 21 | 22.2 | 25.2 | 20 |
